# Compound activity from PubChem.
# beta cell repl – induces beta-cell replication in MIN6 cells. AID 2380. proliferation, % at 10 µM. MIN6 cells proliferation, ATPlite luminescence, 48 h; cells starved in 0.2% serum; 100% = growth in 10% serum. 330,000 tested, 0.29% active;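 active = compounds whose signal lies at least 3.5 SD above the mean of all wells on their plate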;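 note: 0% = DMSO-treated cells in low-serum medium and 100% = 10% serum control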
# H9c2 TAG inh – inhibitors of triacylglycerol accumulation; H9c2 cells, Nile Red lipid (TAG) fluorescence; cells loaded with 200 µM oleic acid; inhibition, % at 12.5 µM; 230,000 tested, 0.66% active; AID 651582;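 active = pattern-corrected inhibition of lipid staining of at least 50% with the nuclear-stain viability signal not falling by more than 50%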;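 note: 0% = DMSO wells and 100% = triacsin C control wells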
# Rev-erbA mod – modulators of human Rev-erb alpha DNA binding; AID 1259318; P20393; activity, % at 10 µM; Rev-erbα–FITC-DNA binding, fluorescence polarization, 90 min; 370,000 tested, 0.79% active;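 active = activity above about 14%, limit read from the data; passing the limit was not always enough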;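 note: 0% = DMSO wells with 35 nM protein and 100% = DMSO wells with 750 nM protein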
# Target sequence (P20393 whole entry, looked up): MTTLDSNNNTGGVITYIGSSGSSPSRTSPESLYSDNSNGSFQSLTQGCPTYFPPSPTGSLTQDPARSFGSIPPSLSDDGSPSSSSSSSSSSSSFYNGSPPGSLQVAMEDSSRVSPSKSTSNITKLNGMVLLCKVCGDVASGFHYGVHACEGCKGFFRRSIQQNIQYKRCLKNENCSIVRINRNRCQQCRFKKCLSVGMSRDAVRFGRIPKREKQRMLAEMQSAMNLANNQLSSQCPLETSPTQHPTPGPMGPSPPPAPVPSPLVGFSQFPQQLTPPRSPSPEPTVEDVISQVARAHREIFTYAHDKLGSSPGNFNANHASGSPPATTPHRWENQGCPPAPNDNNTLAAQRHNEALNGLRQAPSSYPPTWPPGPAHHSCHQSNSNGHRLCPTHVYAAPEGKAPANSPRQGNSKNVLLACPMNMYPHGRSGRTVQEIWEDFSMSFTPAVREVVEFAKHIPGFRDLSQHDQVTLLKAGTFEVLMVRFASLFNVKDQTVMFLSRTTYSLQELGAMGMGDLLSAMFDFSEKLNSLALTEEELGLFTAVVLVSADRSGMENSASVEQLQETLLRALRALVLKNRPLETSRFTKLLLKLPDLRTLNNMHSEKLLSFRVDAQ
# T cruzi repl – T. cruzi replication inhibition. T. cruzi beta-gal in NIH3T3, luminescence, 90 h. inhibition, % (test concentration not listed). 300,000 tested, 1.4% active;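 active = mean inhibition across valid replicates above about 55%, limit read from the data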;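 note: signal also drops with host cell toxicity which is not excluded here; 0% = plate median of DMSO wells and 100% = zero luminescence signal; higher percent means less beta-gal luminescence so fewer parasites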
#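 Test system: β-gal T. cruzi (Tulahuen C4) inside NIH/3T3 cells / Quantity: 5,000 cells/well / Measured by: luminescence from GalScreen with 0.05% NP40, read after 60 min / Medium: DMEM plus 2% FBS / Measure: parasite load inhibition, % / Reagent: Tulahuen C4 trypomastigotes, 5000/well / Schedule: co-culture of at least 90 h after 3 h attachment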
# PG9 Ab binder – small molecules binding HIV-1 gp120 antibody PG9. TR-FRET gp120-PG9 antibody binding. inhibition, % at 6.7 µM. 360,000 tested, 0.43% active. AID 624416; in the data active = inhibition above about 8.5%
# iPSC survival up – enhancers of human iPSC single-cell survival; survival enhancement, % at 20 µM; 360,000 tested, 0.044% active; hiPSC single-cell survival, ATPlite luminescence; 100% = ROCK inhibitor wells, 0% = DMSO; in the data active = survival enhancement above about 18%;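 note: cells exposed to compounds for 16 hours before the ATP read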
# Rev-erbA confirm – confirmation of modulators of human Rev-erb alpha DNA binding; shares compounds with Rev-erbA mod; Rev-erb alpha FITC-DNA binding, fluorescence polarization, 90 min; activation, % at 25 µM; 3,000 tested, 61% active;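 active = activation at or above a set limit, or at least 3 SD above the negative control mean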;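 note: 0% = 35 nM protein with DMSO and 100% = 750 nM protein high control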
# RORg counter – counter-screen for Rev-erb alpha modulators: RORgamma DNA binding; shares compounds with Rev-erbA mod; purified RORgamma protein-FITC-DNA binding, fluorescence polarization; IC50, µM; 910 tested, 8% active; AID 1259320;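 active = Compounds whose fitted half-maximal concentration for disrupting protein-DNA binding is below 10 micromolar; the record names Rev-erb in its text, so the target is in doubt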
# An asterisk follows results filed as active; i = inactive; . = not tested or not shown; ! = not confirmed by another sample. Compounds with a hit are over-represented: about 2.9% of the library has one in this group of screens.
SMILES,beta cell repl,H9c2 TAG inh,Rev-erbA mod,T cruzi repl,PG9 Ab binder,iPSC survival up,Rev-erbA confirm,others
COc1ccc(NC(=O)c2cc(-c3ccc4c(c3)OCO4)on2)cc1,-4,.,33*,3,-2,-1,1,
Cc1[nH]cnc1CSCCN,-1,-6,3,-5,-2,-1,.,
COC(=O)c1ccc2nc(-c3ccccc3)c(Cc3ccccc3C(F)(F)F)n2c1,.,.,22*,.,1,0,19*,
CCn1c(C)c(C2=CCN(S(=O)(=O)c3ccccc3)CC2)c2ccccc21,0,.,28*,27,1,0,26*,
C=C(C)CSc1nc(N)c(C#N)c(-c2ccc(C)cc2)c1C#N,-2,.,24*,42,-2,1,18*,
Cc1cc(NC(=O)CSc2nc(-c3ccccc3Cl)nc3c2c(=O)n(C)c(=O)n3C)no1,1,10,28*,3,1,2,7,
Cc1cc(N(CCO)CCO)ccc1N=Nc1cc(F)ccc1F,1,73*,54*,-8,-1,0,29*,
O=C1C(Cc2ccccc2)Nc2ncnc(N3CCN(c4ccccc4)CC3)c2N1Cc1ccc(Br)cc1 (stereo unspecified),-5,-13,7,.,-3,1,.,
C1COC(NC(C2CC2)C2CC2)=N1,-1,2,17*,4,0,-3,-7,
Cn1c2ccccc2c2cc(C(=O)N3CCOCC3)sc21,-2,.,0,8,0,-1,.,
CCCCCCSc1ccc(-c2nc3cc(C)ccn3c2NC2CCCCC2)cc1,-6,11,20*!,.,2,2,-2,
COC(=O)c1cc(-c2ccc3c(c2)OCO3)nc2ccccc12,3,.,-3,10,2,-2,.,
Cc1csc2nc(NC(=O)c3ccccc3)sc(=O)c12,-3,-15,24*,-8,0,1,16,
Cc1nc(NCc2ccco2)c2oc3ccccc3c2n1,-1,-33,4,-4,1,-3,.,
O=C(Nc1ccccc1)c1cc(S(=O)(=O)N2CCOCC2)cs1,1,.,-3,-78,0,1,.,
CCc1cc2cc3c(cc2nc1SCC(=O)Nc1c[nH]c(=O)[nH]c1=O)OCO3,-1,.,187*,-24,1,0,172*,RORg counter=>40
CCCCCn1cnnc1SCC(=O)c1ccc2c(c1)OCO2,-3,19,-2,.,-1,0,.,
Cc1nn2c(N3CCOCC3)cc(C(C)(C)C)nc2c1-c1ccc(Cl)cc1,-4,.,30*,-11,0,-1,-5,
COCC1CCN(Cc2c(C(=O)N3CCN(C4CCCCC4)CC3)nc3ccccn23)C1 (stereo unspecified),-2,-3,2,28,1,0,.,
COC(=O)Cn1c(=NC(=O)c2nc3ccccc3s2)sc2cc(S(N)(=O)=O)ccc21,-2,.,39*,10,-2,-2,23*,
COc1ccc(-n2nc(C(=O)NCC(=O)Nc3cccc(Cl)c3)c3ccccc3c2=O)cc1,2,.,82*,4,1,0,39*,RORg counter=>40
COc1ccccc1Cc1c(-c2ccc(C)cc2)nc2c(C)cc(Br)cn12,.,.,7,.,3,10,.,
Cc1nn(-c2ncc(C(F)(F)F)cc2Cl)c(=O)n1-c1c(F)cccc1F,-1,-13,0,-2,-2,2,.,
COc1ccc(-c2noc(-c3ccc4c(c3)OCO4)n2)cc1,-4,8,35*,3,0,-3,13,
COc1ccc(OC)c(NC(=O)c2cc3oc4ccccc4c3cc2O)c1,-4,.,41*,10,1,0,15,
SMILES,beta cell repl,H9c2 TAG inh,Rev-erbA mod,T cruzi repl,PG9 Ab binder,iPSC survival up,Rev-erbA confirm,others
COc1ccc(Cn2c(-c3ccccc3C)nc3c(c(=O)c4ccccc4n3C)c2=O)cc1,-1,-8,45*,5,2,0,2,
NS(=O)(=O)c1ccc(CCNc2ccn3nc(-c4cccc(C(F)(F)F)c4)cc3n2)cc1,.,12,28*,.,-1,1,9,
CSc1nc2ccc3nc(NC(=O)c4ccccc4)sc3c2s1,0,27,38*,15,1,1,6,
O=C(Nc1nc(-c2cccnc2)cs1)c1cccc([N+](=O)[O-])c1,0,-6,-8,7,3,1,.,
Cc1cccc[n+]1CCCCCCCCCC[n+]1ccccc1C,-2,-7,-2,-15,-1,0,.,
COc1ccc(-n2nc(C(=O)NCC(=O)Nc3ccccn3)c3ccccc3c2=O)cc1,-1,20,42*,-4,1,2,18*,
CCn1cc(C(=O)NCc2ccccc2F)c(=O)c2ccc(C)nc21,1,.,.,-11,.,0,.,
Cc1ccc2c(COC(=O)CNS(=O)(=O)c3ccccc3)cc(=O)oc2c1,-4,5,3,.,2,1,.,
CCOC(=O)[C@H]1[C@H]2COc3ccc(Cl)cc3[C@@H]2N2C(=O)c3ccc(F)cc3NC(=O)[C@@]12C,-4,-21,9,.,4,-4,.,
CC1(C)CC(CC(=O)NC(=S)Nc2ccc([N+](=O)[O-])cc2)C(=O)O1 (stereo unspecified),1,-13,-6,4,-1,3,.,
COc1ccc(-n2nc(C(=O)NCC(=O)NCc3ccc(F)cc3)c3ccccc3c2=O)c(OC)c1,.,-7,27*,.,0,0,2,
FC(F)(F)c1cc(-c2ccccn2)nc2cc(-c3ccccc3)nn12,-3,19,45*,0,0,0,24*,
Cc1ccc(NC(=O)C(C)Sc2n[nH]c(CNc3ccccc3)n2)cc1 (stereo unspecified),-4,.,6,4,-1,-1,.,
Nc1nnc(-c2ccco2)s1,-3,.,3,-7,-3,2,.,
COCCSc1nnc(NC(=O)c2ccc3c(c2)OCO3)s1,-1,-1,3,-16,1,-1,.,
Cc1nnc(SCc2ccc([N+](=O)[O-])cc2)[nH]c1=O,-3,-10,1,-5,-1,-1,.,
Cc1cc(=O)n2[nH]cc(-c3ccccc3)c2n1,0,3,-5,-8,0,0,.,
Oc1ccc(C=NC2CCCCC2)cc1,-3,.,3,-5,-1,1,.,
